# What was measured:
# Human alphaherpesvirus 3 [1] = assay: Antiviral activity against […] expressing thymidine kinase infected in HEL cells assessed as reduction of virus plaque formation after 4 days; type: functional, cell-based; conditions: Human alphaherpesvirus 3, strain Oka vaccine, 96 h
# [2] = tested on: Human immunodeficiency virus 1; assay: Antiviral activity against HIV1 infected in human CEM cells assessed as inhibition of virus-induced cytopathic effect after 4 days; type: functional, organism-based; conditions: Human immunodeficiency virus 1, CCRF-CEM, 96 h
# Outline: (§1)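 CEM T-lymphocytes (~3 × 10^5 cells/ml) were infected with HIV-1 IIIB or HIV-2 ROD at ~100 CCID50, then immediately plated with a range of compound concentrations. Giant cell formation was scored microscopically after 4 days at 37 °C. Cytostatic activity was tested in parallel in uninfected CEM cells.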
# [3] = Cytotoxicity against human HEL cells assessed as minimum compound concentration required to causes microscopically detectable alteration of normal cell morphology; type: cell-based
# Outline: (§2)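 Confluent, non-proliferating cell cultures were exposed to the compounds. The endpoint was the minimum concentration producing a microscopically detectable alteration of normal cell morphology.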
# Influenza A virus [4] = assay: Antiviral activity against Influenza A virus H1N1 infected in MDCK cells assessed as reduction visual scoring of virus-induced cytopathogenicity after 4 days; type: functional, organism-based; conditions: 96 h
# Outline: (§3)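 MDCK monolayers infected with 100 CCID50 of influenza A (H1N1 or H3N2) or influenza B, with varying compound concentrations. Cytopathicity read when untreated infected controls reached complete CPE.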
# Sindbis virus = assay: Antiviral activity against Sindbis virus infected in african green monkey Vero cells assessed as inhibition of virus-induced cytopathogenicity after 4 days; type: functional, organism-based; conditions: 96 h
# Outline: (§4)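 Confluent HEL, Vero or HeLa monolayers were inoculated with 100 CCID50 of virus in the presence of varying concentrations of compound. Cytopathicity was scored when it reached completion in untreated, virus-infected control cultures.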
# [5] = tested on: Respiratory syncytial virus; assay: Antiviral activity against Respiratory syncytial virus infected in human HeLa cells assessed as inhibition of virus-induced cytopathogenicity after 4 days; type: functional, organism-based; conditions: 96 h; outline: as §4
# Plasmodium falciparum [6] = assay: Resistant factor, ratio of IC50 for chloroquine-resistant Plasmodium falciparum K1 to IC50 for chloroquine-sensitive Plasmodium falciparum 3D7; type: functional
# Outline: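 Resistance factor computed as IC50 against K1 divided by IC50 against 3D7, both from the [3H]hypoxanthine incorporation assay.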
# [7] = tested on: Vesicular stomatitis virus; assay: Antiviral activity against Vesicular stomatitis virus infected in HeLa cells assessed as inhibition of virus-induced cytopathogenicity after 4 days; type: functional, organism-based; conditions: 96 h
# Outline: (§5)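 Confluent HEL or HeLa monolayers infected with 100 CCID50 of virus in the presence of varying compound concentrations.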
# Plasmodium falciparum [8] = assay: Antiplasmodial activity chloroquine-sensitive Plasmodium falciparum 3D7 infected in human A+ erythrocytes assessed as inhibition of [3H]-hypoxanthine incorporation after 24 hrs by scintillation counting; type: functional, organism-based
# [9] = Inhibition of beta-hematin formation assessed as Ferriprotoporphyrin IX biomineralisation at 1 mg/ml after 24 hrs; type: functional
# Outline: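 Hemin chloride (0.5 mg/ml in DMSO) mixed with 0.5 M sodium acetate buffer pH 4.4 and drug or solvent control, incubated 37 °C for 24 h. Pellet washed with DMSO to remove unreacted hemin, dissolved in 0.1 N NaOH, absorbance read at 405 nm; percent inhibition relative to control. Highest concentration tested 1 mg/ml.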
# Human respirovirus 3 = assay: Antiviral activity against Parainfluenza-3 virus infected in african green monkey Vero cells assessed as inhibition of virus-induced cytopathogenicity after 4 days; type: functional, organism-based; conditions: Human respirovirus 3, Vero, 96 h; outline: as §4
# [10] = Cytotoxicity against african green monkey Vero cells assessed as minimum compound concentration required to causes microscopically detectable alteration of normal cell morphology; type: cell-based; conditions: chlorocebus sabaeus; outline: as §2
# Influenza A virus [11] = assay: Antiviral activity against Influenza A virus H3N2 infected in MDCK cells assessed as reduction visual scoring of virus-induced cytopathogenicity after 4 days; type: functional, organism-based; conditions: 96 h; outline: as §3
# Influenza B virus [12] = assay: Antiviral activity against Influenza B virus infected in MDCK cells assessed as reduction visual scoring of virus-induced cytopathogenicity after 4 days; type: functional, organism-based; conditions: 96 h; outline: as §3
# Human alphaherpesvirus 3 [13] = assay: Antiviral activity against thymidine kinase-deficient […] infected in HEL cells assessed as reduction of virus plaque formation after 4 days; type: functional, organism-based; conditions: Human alphaherpesvirus 3, 07-1, HEL, 96 h
# [14] = Cytotoxicity against MDCK cells assessed as minimum compound concentration required to causes microscopically detectable alteration of normal cell morphology; type: cell-based, Canis lupus familiaris; conditions: dog; outline: as §2
# Coxsackievirus B4 [15] = assay: Antiviral activity against Coxsackie virus B4 infected in african green monkey Vero cells assessed as inhibition of virus-induced cytopathogenicity after 4 days; type: functional, organism-based; conditions: Enterovirus B, 96 h; outline: as §4
# Human betaherpesvirus 5 [16] = assay: Antiviral activity against Cytomegalovirus AD-169 infected in HEL cells assessed as inhibition of virus plaque formation after 4 days; type: functional, organism-based; conditions: Human betaherpesvirus 5, AD169, HEL, 96 h
# Human betaherpesvirus 5 [17] = assay: Antiviral activity against Human cytomegalovirus Davis infected in HEL cells assessed as inhibition of virus plaque formation after 4 days; type: functional, organism-based; conditions: Human betaherpesvirus 5, Davis, 96 h
# Influenza A virus [18] = assay: Antiviral activity against Influenza A virus H1N1 infected in MDCK cells assessed as inhibition of virus-induced cytopathogenicity after 4 days by colorimetric formazan-based MTS assay; type: functional, organism-based; conditions: 96 h
# [19] = Cytotoxicity against cat CRFK cells assessed as cell viability by colorimetric formazan-based MTS assay; design: species or system Felis catus; conditions: crfk
# [20] = tested on: Mammalian orthoreovirus 1; assay: Antiviral activity against Reovirus-1 infected in african green monkey Vero cells assessed as inhibition of virus-induced cytopathogenicity after 4 days; type: functional, organism-based; conditions: Mammalian orthoreovirus 1, Vero, 96 h; outline: as §4
# Felid alphaherpesvirus 1 = assay: Antiviral activity against Feline herpesvirus infected in cat CRFK cells assessed as inhibition of virus-induced cytopathic effect after 4 days by colorimetric formazan-based MTS assay; type: functional, organism-based; conditions: Felid alphaherpesvirus 1, CRFK, 96 h
# [21] = Selectivity index, ratio of CC50 for MDCK cells to IC50 for chloroquine-resistant Plasmodium falciparum K1; type: functional
# Outline: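 Selectivity index computed as MTS-based CC50 on MDCK cells divided by IC50 against P. falciparum K1.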
# Punta Toro virus = assay: Antiviral activity against Punta Toro virus infected in african green monkey Vero cells assessed as inhibition of virus-induced cytopathogenicity after 4 days; type: functional, organism-based; conditions: 96 h; outline: as §4
# Influenza B virus [22] = assay: Antiviral activity against Influenza B virus infected in MDCK cells assessed as inhibition of virus-induced cytopathogenicity after 4 days by colorimetric formazan-based MTS assay; type: functional, organism-based; conditions: 96 h
# Human alphaherpesvirus 1 [23] = assay: Antiviral activity against HSV1 KOS infected in HEL cells assessed as inhibition of virus-induced cytopathogenicity after 4 days; type: functional, organism-based; conditions: Human alphaherpesvirus 1, KOS, 96 h; outline: as §5
# Coxsackievirus B4 [24] = assay: Antiviral activity against Coxsackie virus B4 infected in human HeLa cells assessed as inhibition of virus-induced cytopathogenicity after 4 days; type: functional, organism-based; conditions: Enterovirus B, 96 h; outline: as §4
# [25] = tested on: Vesicular stomatitis virus; assay: Antiviral activity against Vesicular stomatitis virus infected in HEL cells assessed as inhibition of virus-induced cytopathogenicity after 4 days; type: functional, organism-based; conditions: 96 h; outline: as §5
# Influenza A virus [26] = assay: Antiviral activity against Influenza A virus H3N2 infected in MDCK cells assessed as inhibition of virus-induced cytopathogenicity after 4 days by colorimetric formazan-based MTS assay; type: functional, organism-based; conditions: 96 h
# Human alphaherpesvirus 2 = assay: Antiviral activity against HSV2 G infected in HEL cells assessed as inhibition of virus-induced cytopathogenicity after 4 days; type: functional, organism-based; conditions: Human alphaherpesvirus 2, strain G, 96 h; outline: as §4
# MDCK = assay: Cytotoxicity against MDCK cells assessed as cell viability by colorimetric formazan-based MTS assay; design: species or system Canis lupus familiaris; conditions: dog, mdck
# Outline: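 Cytotoxicity on MDCK cells; 50% cytotoxic concentration from cell viability measured by colorimetric formazan-based MTS assay.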
# [27] = tested on: Feline infectious peritonitis virus; assay: Antiviral activity against FIPV infected in cat CRFK cells assessed as inhibition of virus-induced cytopathic effect after 4 days by colorimetric formazan-based MTS assay; type: functional, cell-based; conditions: Alphacoronavirus 1, CRFK, 96 h
# [28] = tested on: Human immunodeficiency virus 2; assay: Antiviral activity against HIV2 infected in human CEM cells assessed as inhibition of virus-induced cytopathic effect after 4 days; type: functional, organism-based; conditions: Human immunodeficiency virus 2, CCRF-CEM, 96 h; outline: as §1
# HeLa = assay: Cytotoxicity against human HeLa cells assessed as cell viability by colorimetric formazan-based MTS assay
# [29] = Cytotoxicity against human HeLa cells assessed as minimum compound concentration required to causes microscopically detectable alteration of normal cell morphology; type: cell-based; outline: as §2
# Plasmodium falciparum [30] = assay: Antiplasmodial activity chloroquine-resistant Plasmodium falciparum K1 infected in human A+ erythrocytes assessed as inhibition of [3H]-hypoxanthine incorporation after 24 hrs by scintillation counting; type: functional, organism-based
# Human alphaherpesvirus 1 [31] = assay: Antiviral activity against thymidine kinase-deficient acyclovir-resistant HSV1 KOS infected in HEL cells assessed as inhibition of virus-induced cytopathogenicity after 4 days; type: functional, organism-based; conditions: Human alphaherpesvirus 1, KOS, 96 h; outline: as §5
structure (smiles),measurement,setting,value
CCOC(=O)c1c(C)nc(NCCCNc2ccnc3cc(Cl)ccc23)nc1-c1ccccc1,EC50,Human alphaherpesvirus 3 [1],> 4 µM
same,EC50,[2],> 2 µM
same,MCC,[3],> 20 µM
same,EC50,Influenza A virus [4],> 0.16 µM
same,EC50,Sindbis virus,> 20 µM
same,EC50,[5],> 100 µM
same,Ratio IC50,Plasmodium falciparum [6],0.21
same,EC50,[7],> 100 µM
same,IC50,Plasmodium falciparum [8],0.247 µM
same,inhibition,[9],100%
same,EC50,Human respirovirus 3,> 20 µM
same,MCC,[10],100 µM
same,EC50,Influenza A virus [11],> 0.16 µM
same,EC50,Influenza B virus [12],> 0.16 µM
same,EC50,Human alphaherpesvirus 3 [13],> 20 µM
same,MCC,[14],800 nM
same,EC50,Coxsackievirus B4 [15],> 20 µM
same,EC50,Human betaherpesvirus 5 [16],4 µM
same,EC50,Human betaherpesvirus 5 [17],4 µM
same,EC50,Influenza A virus [18],> 0.16 µM
same,CC50,[19],15.9 µM
same,EC50,[20],> 20 µM
same,EC50,Felid alphaherpesvirus 1,> 4 µM
same,Ratio CC50/IC50,[21],15.33
same,EC50,Punta Toro virus,> 20 µM
same,EC50,Influenza B virus [22],> 0.16 µM
same,EC50,Human alphaherpesvirus 1 [23],> 100 µM
same,EC50,Coxsackievirus B4 [24],> 100 µM
same,EC50,[25],> 100 µM
same,EC50,Influenza A virus [26],> 0.16 µM
same,EC50,Human alphaherpesvirus 2,> 100 µM
same,CC50,MDCK,0.8 µM
same,EC50,[27],> 4 µM
same,EC50,[28],> 2 µM
same,CC50,HeLa,7.07 µM
same,MCC,[29],> 100 µM
same,IC50,Plasmodium falciparum [30],0.0522 µM
same,EC50,Human alphaherpesvirus 1 [31],> 100 µM
